Source: ChEMBL document CHEMBL2331168, “Anticonvulsant evaluation of aminoalkanol derivatives of 2- and 4-methylxanthone” (Bioorg Med Chem, 2013)
Activity calls are given as the source filed them.

Legend:
Rattus norvegicus [1] = test: Anticonvulsant activity in Sprague-Dawley rat assessed as protection against maximal electroshock-induced seizures at 30 mg/kg, po after 1 hr; assay type: functional, organism-based; design: dose 30 mg/kg
Method in brief: (§1)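 Male Sprague-Dawley rats dosed orally at 30 mg/kg and tested at 0.25, 0.5, 1, 2 and 4 h. Seizures were induced by 60 Hz alternating current at 150 mA for 0.2 s through corneal electrodes, after a drop of 0.9% NaCl in each eye. Protection meant abolition of hindlimb tonic extension. Reported as protected/tested, usually 4 rats per time point.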

Rattus norvegicus [2] = test: Neurotoxicity in Sprague-Dawley rat assessed as minimal motor impairment at 30 mg/kg, po after 1 hr by rotorod test; conditions: in vivo
Mus musculus [3] = test: Anticonvulsant activity in albino mouse assessed as protection against maximal electroshock-induced seizures at 100 mg/kg, ip after 4 hrs; assay type: functional, organism-based; design: dose 100 mg/kg
Method in brief: (§2)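 Male albino mice (Carworth Farms No. 1) were given the compound ip as a suspension in 0.5% methylcellulose at 3–300 mg/kg. MES testing was at 0.5 and 4 h, sometimes also at 0.25 and 1 h. Current was 60 Hz, 50 mA, 0.2 s via corneal electrodes, with saline eye drops. Protection meant no hindlimb tonic extension, scored as protected/tested.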

Rattus norvegicus [4] = test: Anticonvulsant activity in Sprague-Dawley rat assessed as protection against maximal electroshock-induced seizures at 30 mg/kg, po after 2 hrs; assay type: functional, organism-based; design: dose 30 mg/kg; method in brief: as §1
Mus musculus [5] = test: Anticonvulsant activity in albino mouse assessed as protection against subcutaneous pentetrazole-induced seizures at 30 mg/kg, ip after 0.5 hrs; assay type: functional, organism-based; design: dose 30 mg/kg
Method in brief: (§3)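 Male albino mice (Carworth Farms No. 1) received compound ip in 0.5% methylcellulose, then pentetrazole 85 mg/kg sc in 0.9% NaCl at 0.5 or 4 h. Mice were watched for at least 30 min. Protection meant no threshold seizure, defined as a single clonic spasm lasting at least 5 s. Scored as protected/tested.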

Mus musculus [6] = test: Anticonvulsant activity in albino mouse assessed as protection against maximal electroshock-induced seizures at 30 mg/kg, ip after 4 hrs; assay type: functional, organism-based; design: dose 30 mg/kg; method in brief: as §2
Rattus norvegicus [7] = test: Neurotoxicity in Sprague-Dawley rat assessed as minimal motor impairment at 30 mg/kg, po after 0.25 hrs by rotorod test; conditions: in vivo
Rattus norvegicus [8] = test: Anticonvulsant activity in Sprague-Dawley rat assessed as protection against maximal electroshock-induced seizures at 30 mg/kg, po after 0.25 hrs; assay type: functional, organism-based; design: dose 30 mg/kg; method in brief: as §1
Mus musculus [9] = test: Neurotoxicity in albino mouse assessed as minimal motor impairment at 30 mg/kg, ip after 0.5 hrs by rotorod test; assay type: toxicity, organism-based; design: dose 30 mg/kg, route intraperitoneal; conditions: in vivo
Method in brief: (§4)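 Male albino mice (Carworth Farms No. 1) were dosed ip with suspensions in 0.5% methylcellulose and put on a 1 in. knurled rod rotating at 6 rpm at set times after dosing. Neurotoxicity meant failure to stay on the rod for at least 1 min in each of three trials. Scored as impaired/tested.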

Mus musculus [10] = test: Anticonvulsant activity in albino mouse assessed as protection against subcutaneous pentetrazole-induced seizures at 100 mg/kg, ip after 0.5 hrs; assay type: functional, organism-based; design: dose 100 mg/kg; method in brief: as §3
Rattus norvegicus [11] = test: Neurotoxicity in Sprague-Dawley rat assessed as minimal motor impairment at 30 mg/kg, po after 2 hrs by rotorod test; conditions: in vivo
Mus musculus [12] = test: Neurotoxicity in albino mouse assessed as minimal motor impairment at 30 mg/kg, ip after 4 hrs by rotorod test; assay type: toxicity, organism-based; design: dose 30 mg/kg, route intraperitoneal; conditions: in vivo; method in brief: as §4
Mus musculus [13] = test: Neurotoxicity in albino mouse assessed as minimal motor impairment at 100 mg/kg, ip after 4 hrs by rotorod test; assay type: toxicity, organism-based; design: dose 100 mg/kg, route intraperitoneal; conditions: in vivo; method in brief: as §4
Mus musculus [14] = test: Anticonvulsant activity in albino mouse assessed as protection against maximal electroshock-induced seizures at 30 mg/kg, ip after 0.5 hrs; assay type: functional, organism-based; design: dose 30 mg/kg; method in brief: as §2
Rattus norvegicus [15] = test: Neurotoxicity in Sprague-Dawley rat assessed as minimal motor impairment at 30 mg/kg, po after 0.5 hrs by rotorod test; conditions: in vivo
Mus musculus [16] = test: Anticonvulsant activity in albino mouse assessed as protection against subcutaneous pentetrazole-induced seizures at 30 mg/kg, ip after 4 hrs; assay type: functional, organism-based; design: dose 30 mg/kg; method in brief: as §3
Mus musculus [17] = test: Neurotoxicity in albino mouse assessed as minimal motor impairment at 300 mg/kg, ip after 0.5 hrs by rotorod test; assay type: toxicity, organism-based; design: dose 300 mg/kg, route intraperitoneal; conditions: in vivo; method in brief: as §4
Rattus norvegicus [18] = test: Neurotoxicity in Sprague-Dawley rat assessed as minimal motor impairment at 30 mg/kg, po after 4 hrs by rotorod test; conditions: in vivo
Mus musculus [19] = test: Anticonvulsant activity in albino mouse assessed as protection against maximal electroshock-induced seizures at 300 mg/kg, ip after 4 hrs; assay type: functional, organism-based; design: dose 300 mg/kg; method in brief: as §2
Rattus norvegicus [20] = test: Anticonvulsant activity in Sprague-Dawley rat assessed as protection against maximal electroshock-induced seizures at 30 mg/kg, po after 4 hrs; assay type: functional, organism-based; design: dose 30 mg/kg; method in brief: as §1
Mus musculus [21] = test: Anticonvulsant activity in albino mouse assessed as protection against maximal electroshock-induced seizures at 300 mg/kg, ip after 0.5 hrs; assay type: functional, organism-based; design: dose 300 mg/kg; method in brief: as §2
Mus musculus [22] = test: Anticonvulsant activity in albino mouse assessed as protection against subcutaneous pentetrazole-induced seizures at 300 mg/kg, ip after 0.5 hrs; assay type: functional, organism-based; design: dose 300 mg/kg; method in brief: as §3
Mus musculus [23] = test: Anticonvulsant activity in albino mouse assessed as protection against subcutaneous pentetrazole-induced seizures at 100 mg/kg, ip after 4 hrs; assay type: functional, organism-based; design: dose 100 mg/kg; method in brief: as §3
Mus musculus [24] = test: Anticonvulsant activity in albino mouse assessed as protection against subcutaneous pentetrazole-induced seizures at 300 mg/kg, ip after 4 hrs; assay type: functional, organism-based; design: dose 300 mg/kg; method in brief: as §3
Mus musculus [25] = test: Neurotoxicity in albino mouse assessed as minimal motor impairment at 100 mg/kg, ip after 0.5 hrs by rotorod test; assay type: toxicity, organism-based; design: dose 100 mg/kg, route intraperitoneal; conditions: in vivo; method in brief: as §4
Mus musculus [26] = test: Anticonvulsant activity in albino mouse assessed as protection against maximal electroshock-induced seizures at 100 mg/kg, ip after 0.5 hrs; assay type: functional, organism-based; design: dose 100 mg/kg; method in brief: as §2
Mus musculus [27] = test: Neurotoxicity in albino mouse assessed as minimal motor impairment at 300 mg/kg, ip after 4 hrs by rotorod test; assay type: toxicity, organism-based; design: dose 300 mg/kg, route intraperitoneal; conditions: in vivo; method in brief: as §4
Rattus norvegicus [28] = test: Anticonvulsant activity in Sprague-Dawley rat assessed as protection against maximal electroshock-induced seizures at 30 mg/kg, po after 0.5 hrs; assay type: functional, organism-based; design: dose 30 mg/kg; method in brief: as §1

Structure (SMILES) | Activity (Rattus norvegicus [2]) | Activity (Mus musculus [3]) | Activity (Mus musculus [5]) | Activity (Mus musculus [6]) | Activity (Rattus norvegicus [7]) | Activity (Rattus norvegicus [8]) | Activity (Mus musculus [9]) | Activity (Mus musculus [10]) | Activity (Rattus norvegicus [11]) | Activity (Mus musculus [12]) | Activity (Mus musculus [13]) | Activity (Mus musculus [14]) | Activity (Rattus norvegicus [15]) | Activity (Mus musculus [16]) | Activity (Mus musculus [17]) | Activity (Rattus norvegicus [18]) | Activity (Mus musculus [19]) | Activity (Mus musculus [21]) | Activity (Mus musculus [22]) | Activity (Mus musculus [23]) | further results
COc1ccc2c(=O)c3cccc(CNC(C)CO)c3oc2c1.Cl (racemic) | Non-toxic | inactive | inactive | inactive | Non-toxic | inactive | Non-toxic | inactive | Non-toxic | Non-toxic | Toxic | inactive | Non-toxic | inactive | Toxic | Non-toxic | – | – | – | – | Activity (Rattus norvegicus [1]): inactive; Activity (Rattus norvegicus [4]): inactive
CC[C@@H](CO)NCc1cccc2c(=O)c3ccc(OC)cc3oc12 | Non-toxic | – | inactive | inactive | Non-toxic | inactive | – | inactive | Non-toxic | Non-toxic | – | inactive | Non-toxic | inactive | Toxic | Non-toxic | Active | Active | inactive | inactive | Activity (Rattus norvegicus [20]): inactive; Activity (Mus musculus [24]): inactive
COc1ccc2c(=O)c3cccc(CNCC(C)O)c3oc2c1 (racemic) | – | – | inactive | inactive | – | – | Non-toxic | inactive | – | Non-toxic | – | inactive | – | inactive | Toxic | – | – | – | – | inactive | Activity (Mus musculus [25]): Toxic; Activity (Mus musculus [26]): Active
COc1ccc2c(=O)c3cccc(CNC(C)(C)CO)c3oc2c1 | Non-toxic | inactive | inactive | inactive | Non-toxic | inactive | Non-toxic | inactive | Non-toxic | Non-toxic | Non-toxic | inactive | Non-toxic | inactive | Toxic | Non-toxic | – | – | – | inactive | Activity (Mus musculus [25]): Toxic; Activity (Rattus norvegicus [4]): inactive; Activity (Mus musculus [26]): Active
COc1ccc2c(=O)c3cccc(CN[C@H](C)CO)c3oc2c1 | – | inactive | inactive | inactive | Non-toxic | inactive | Non-toxic | inactive | Non-toxic | Non-toxic | Non-toxic | inactive | – | inactive | Toxic | – | Active | Active | inactive | inactive | Activity (Rattus norvegicus [1]): inactive; Activity (Rattus norvegicus [20]): inactive; Activity (Mus musculus [27]): Toxic; Activity (Mus musculus [26]): inactive
CC[C@H](CO)NCc1cccc2c(=O)c3ccc(OC)cc3oc12 | Non-toxic | inactive | inactive | inactive | Non-toxic | – | Non-toxic | inactive | Non-toxic | Non-toxic | Non-toxic | inactive | Non-toxic | inactive | Toxic | Non-toxic | Active | Active | inactive | inactive | Activity (Mus musculus [25]): Non-toxic; Activity (Mus musculus [27]): Non-toxic; Activity (Rattus norvegicus [28]): inactive; Activity (Mus musculus [24]): inactive
COc1ccc2c(=O)c3cccc(CN[C@@H](C)CO)c3oc2c1 | Non-toxic | inactive | inactive | inactive | Non-toxic | inactive | Non-toxic | inactive | Non-toxic | Non-toxic | Non-toxic | inactive | Non-toxic | inactive | – | Non-toxic | Active | inactive | inactive | inactive | Activity (Rattus norvegicus [4]): inactive; Activity (Rattus norvegicus [20]): inactive; Activity (Mus musculus [27]): Non-toxic; Activity (Rattus norvegicus [28]): inactive; Activity (Mus musculus [24]): inactive
CC(CO)NCc1ccc2oc3ccc(Cl)cc3c(=O)c2c1 (racemic) | Non-toxic | – | inactive | inactive | Non-toxic | inactive | Non-toxic | inactive | Non-toxic | Non-toxic | Non-toxic | inactive | Non-toxic | inactive | Non-toxic | Non-toxic | Active | inactive | inactive | inactive | Activity (Mus musculus [25]): Non-toxic; Activity (Rattus norvegicus [4]): inactive; Activity (Mus musculus [27]): Non-toxic; Activity (Mus musculus [26]): inactive; Activity (Rattus norvegicus [28]): inactive; Activity (Mus musculus [24]): inactive
C[C@H](CO)NCc1ccc2oc3ccc(Cl)cc3c(=O)c2c1 | Non-toxic | inactive | inactive | inactive | Non-toxic | – | Non-toxic | inactive | Non-toxic | Non-toxic | Non-toxic | inactive | Non-toxic | inactive | – | Non-toxic | Active | Active | inactive | inactive | Activity (Mus musculus [25]): Non-toxic; Activity (Rattus norvegicus [4]): inactive; Activity (Mus musculus [27]): Non-toxic; Activity (Rattus norvegicus [28]): inactive; Activity (Mus musculus [24]): inactive
